# Reference: ChEMBL document CHEMBL3244101, “2-, 3-, and 4-(alpha, alpha, beta, beta-tetrafluorophenethyl)benzylamines. A new class of antiarrhythmic agents” (J Med Chem, 1977)
# What was measured:
# Canis familiaris [1] = assay: Hypotensive activity in iv dosed anesthetized dog at higher doses; type: ADME, organism-based, Canis lupus familiaris; conditions: in vivo
# Canis familiaris [2] = assay: Effect on cardiac conduction in anesthetized acute myocardial infarction dog model assessed as increase in QT duration at 20 mg/kg, iv administered 10 mins prior to infarction measured after 10 mins (reference value: 2 ms); type: functional, Canis lupus familiaris, Heart
# Canis familiaris [3] = assay: Antiarrhythmic activity in anesthetized acute myocardial infarction dog model assessed as normal ECG complexes at 20 mg/kg, iv administered 10 mins prior to infarction measured during 1-hr postinfarction period (reference value: 19%); type: functional, Canis lupus familiaris, Heart
# Procedure, shortened: (§1)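 Sclerosing agent (tetrafluorohexachlorobutane) injected into the anterior descending coronary artery to produce a multifocal ventricular arrhythmia. Single iv dose 10 min before infarction. Segmented ECG tracings over the 1 h after infarction were scored as the percentage of complexes of sinus origin (normal). Saline controls were run alongside.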
# Canis familiaris [4] = assay: Myocardial depressant activity in iv dosed anesthetized dog at higher doses; type: ADME, organism-based, Canis lupus familiaris, Myocardium; conditions: in vivo
# Canis familiaris [5] = assay: Reduction in heart rate in anesthetized acute myocardial infarction dog model at 20 mg/kg, iv administered 10 mins prior to infarction (reference value: 6 bpm); type: functional, Canis lupus familiaris
# Canis familiaris [6] = assay: Effect on cardiac conduction in anesthetized acute myocardial infarction dog model assessed as increase in PR interval at 20 mg/kg, iv administered 10 mins prior to infarction measured after 10 mins (reference value: 0 ms); type: functional, Canis lupus familiaris, Heart
# Canis familiaris [7] = assay: Effect on cardiac conduction in anesthetized acute myocardial infarction dog model assessed as increase in PR interval at 40 mg/kg, iv administered 10 mins prior to infarction measured after 10 mins (reference value: 0 ms); type: functional, Canis lupus familiaris, Heart
# Canis familiaris [8] = assay: Reduction in heart rate in anesthetized acute myocardial infarction dog model at 40 mg/kg, iv administered 10 mins prior to infarction (reference value: 6 bpm); type: functional, Canis lupus familiaris
# Canis familiaris [9] = assay: Antiarrhythmic activity in anesthetized acute myocardial infarction dog model assessed as normal ECG complexes at 40 mg/kg, iv administered 10 mins prior to infarction measured during 1-hr postinfarction period (reference value: 19%); type: functional, Canis lupus familiaris, Heart; procedure, shortened: as §1
# Canis familiaris [10] = assay: Effect on cardiac conduction in anesthetized acute myocardial infarction dog model assessed as increase in QT duration at 40 mg/kg, iv administered 10 mins prior to infarction measured after 10 mins (reference value: 2 ms); type: functional, Canis lupus familiaris, Heart
structure (smiles),measurement,setting,value
CCN(CC)CCNC(=O)c1ccc(N)cc1 [PROCAINAMIDE],Activity,Canis familiaris [1],Toxic
same,Time,Canis familiaris [2],40 ms
same,Activity,Canis familiaris [3],32%
same,Activity,Canis familiaris [4],Toxic
same,Activity,Canis familiaris [5],26 bpm
same,Time,Canis familiaris [6],10 ms
same,Time,Canis familiaris [7],23 ms
same,Activity,Canis familiaris [8],25 bpm
same,Activity,Canis familiaris [9],55%
same,Time,Canis familiaris [10],33 ms
